Test results published in ChEMBL document CHEMBL5724801, “EUbOPEN Chemogenomics Library - Multiplex” (2024).
Several values for one entry are separate records, joined by “and”; a condition that tells them apart may be missing. Equal values may be shown once.

system: HEK-293T; test: Multiplex assay against HEK293T; format: toxicity, cell-based; settings: human, 12 h, 1 µM, compound concentration 1 uM
How it was run: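 Tubulin, mitochondrial-mass and membrane-permeability phenotypes are per cents of healthy-nucleus cells. Cells were gated by CellPathfinder machine learning into Hoechst high-intensity objects or normal cells, normal cells into healthy, pyknosed or fragmented nuclei, and pyknosed cells into mitotic or apoptotic. Before that, live cells stained at seeding with Hoechst33342, BioTracker Green Microtubule Cytoskeleton Dye, MitoTracker Red and Annexin V Alexa Fluor 680 were imaged on a CQ1 microscope at 37°C and 5% CO2 after compound addition.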

SMILES	Population Apoptotic (%)	Population Hoechst High Intensity Objects (%)	Population Membrane Permeable-Phenotype (%)	Population Mitochondria Different-Phenotype (%)	Population Mitotic Cells (%)	Population Normal (%)	Population Pyknosed Nuclei (%)	Total Cell Count	Population Fragmented Nuclei (%)	Population Healthy Nuclei (%)
CN(C)Cc1cccc(NC(=C2C(=O)Nc3cc(C(=O)N(C)C)ccc32)c2ccccc2)c1	14.71% and 13.93%	0%	2.97% and 0%	27.72% and 21.05%	85.29% and 86.07%	100%	32.08% and 85.31%	424 and 143		
COC[C@@H](CC(C)C)NC1=N/C(=C\c2ccc3ncsc3c2)C(=O)N1C	13.64% and 37.5%	0.8% and 0%	0.69% and 2.44%		86.36% and 62.5%	99.2% and 100%	35.48% and 68.57%	250 and 175	6.45% and 8%	58.06% and 23.43%
COc1cc(/C=C(\C#N)C(=O)Nc2nnc(C(F)(F)F)s2)ccc1OCc1ccc(C(F)(F)F)cc1C(F)(F)F	10% and 12.9%	0.67% and 0%	0%	45.57% and 22.22%	90% and 87.1%	99.33% and 100%	44.07% and 83.22%	297 and 149	2.37% and 4.7%	
CN(C)C(=O)Cn1cc(-c2ccc(-c3nnc4ccccn34)cc2)cn1	31% and 43%	9% and 10%	0%	40% and 59%	68% and 56%	90% and 89%	11% and 12%	432 and 337	7%	80% and 79%

same assay, conditions: human, 12 h, 1 µM, compound concentration 1 uM

SMILES	Population Tubulin-Different-Phenotype (%)
COC[C@@H](CC(C)C)NC1=N/C(=C\c2ccc3ncsc3c2)C(=O)N1C	6.94% and 14.63%
CN(C)C(=O)Cn1cc(-c2ccc(-c3nnc4ccccn34)cc2)cn1	32% and 27%

same assay, conditions: human, 12 h, 10 µM, compound concentration 10 uM

SMILES	Population Apoptotic (%)	Population Fragmented Nuclei (%)	Population Hoechst High Intensity Objects (%)	Population Membrane Permeable-Phenotype (%)	Population Mitochondria Different-Phenotype (%)	Population Mitotic Cells (%)	Population Normal (%)	Population Pyknosed Nuclei (%)	Population Tubulin-Different-Phenotype (%)	Total Cell Count
CN(C)Cc1cccc(NC(=C2C(=O)Nc3cc(C(=O)N(C)C)ccc32)c2ccccc2)c1	28.57% and 37.07%	3.59% and 6.21%	0.65% and 0%	0.65% and 0%	22.58% and 0%	71.43% and 62.93%	99.35% and 100%	45.75% and 80%	30.97% and 70%	308 and 145
COC[C@@H](CC(C)C)NC1=N/C(=C\c2ccc3ncsc3c2)C(=O)N1C	25.51% and 35.09%	88.19% and 92.28%	4.51% and 10.38%	0% and 5.88%	0%	74.49% and 64.91%	95.49% and 89.62%	8.27% and 5.95%	16.67% and 5.88%	1241 and 1069
COc1cc(/C=C(\C#N)C(=O)Nc2nnc(C(F)(F)F)s2)ccc1OCc1ccc(C(F)(F)F)cc1C(F)(F)F	7.56% and 15.32%	3.37% and 4.96%	0%	0%	33.93% and 13.04%	92.44% and 84.68%	100%	40.07% and 78.72%		297 and 141
CN(C)C(=O)Cn1cc(-c2ccc(-c3nnc4ccccn34)cc2)cn1	32% and 51%	9% and 7%	7% and 8%	0%	61% and 55%	67% and 48%	92% and 91%	14% and 12%	42% and 18%	427 and 356

same assay, conditions: human, 12 h, 10 µM, compound concentration 10 uM

SMILES	Population Healthy Nuclei (%)
COC[C@@H](CC(C)C)NC1=N/C(=C\c2ccc3ncsc3c2)C(=O)N1C	3.54% and 1.77%
CN(C)C(=O)Cn1cc(-c2ccc(-c3nnc4ccccn34)cc2)cn1	76% and 80%

same assay, conditions: human, 24 h, 1 µM, compound concentration 1 uM

SMILES	Population Apoptotic (%)	Population Healthy Nuclei (%)	Population Hoechst High Intensity Objects (%)	Population Membrane Permeable-Phenotype (%)	Population Mitochondria Different-Phenotype (%)	Population Mitotic Cells (%)	Population Normal (%)	Population Tubulin-Different-Phenotype (%)	Total Cell Count	Population Fragmented Nuclei (%)
CN(C)Cc1cccc(NC(=C2C(=O)Nc3cc(C(=O)N(C)C)ccc32)c2ccccc2)c1	14.29% and 19.69%	68.64% and 31.44%	0% and 1.52%	1.78% and 1.64%	11.17% and 11.48%	85.71% and 80.31%	100% and 98.48%	15.48% and 9.84%	574 and 197	
COC[C@@H](CC(C)C)NC1=N/C(=C\c2ccc3ncsc3c2)C(=O)N1C	46.3% and 34.07%	76.07% and 38.55%	2.87% and 1.19%	0.43% and 1.56%	19.83% and 7.81%	53.7% and 65.93%	97.13% and 98.81%	19.4% and 12.5%	314 and 168	6.23% and 6.63%
COc1cc(/C=C(\C#N)C(=O)Nc2nnc(C(F)(F)F)s2)ccc1OCc1ccc(C(F)(F)F)cc1C(F)(F)F	13% and 14.66%	75.89% and 32.4%	0.22% and 0%	1.18% and 0%	13.82% and 22.41%	87% and 85.34%	99.78% and 100%	11.47% and 13.79%	449 and 179	1.79% and 2.79%
CN(C)C(=O)Cn1cc(-c2ccc(-c3nnc4ccccn34)cc2)cn1	27% and 46%	77% and 82%	6% and 7%	0%	28% and 44%	72% and 53%	93% and 92%	22% and 18%	595 and 447	10% and 9%

same assay, conditions: human, 24 h, 1 µM, compound concentration 1 uM

SMILES	Population Pyknosed Nuclei (%)
COc1cc(/C=C(\C#N)C(=O)Nc2nnc(C(F)(F)F)s2)ccc1OCc1ccc(C(F)(F)F)cc1C(F)(F)F	22.32% and 64.8%
CN(C)C(=O)Cn1cc(-c2ccc(-c3nnc4ccccn34)cc2)cn1	12% and 7%

same assay, conditions: human, 24 h, 10 µM, compound concentration 10 uM

SMILES	Population Apoptotic (%)	Population Fragmented Nuclei (%)	Population Hoechst High Intensity Objects (%)	Population Membrane Permeable-Phenotype (%)	Population Mitochondria Different-Phenotype (%)	Population Mitotic Cells (%)	Population Normal (%)	Population Pyknosed Nuclei (%)	Population Tubulin-Different-Phenotype (%)	Total Cell Count
CN(C)Cc1cccc(NC(=C2C(=O)Nc3cc(C(=O)N(C)C)ccc32)c2ccccc2)c1	47.22% and 65.45%	1.9% and 4%	0%	1.58% and 2.94%	28.85% and 52.94%	52.78% and 34.55%	100%	29.35% and 73.33%	57.71% and 41.18%	368 and 150
COC[C@@H](CC(C)C)NC1=N/C(=C\c2ccc3ncsc3c2)C(=O)N1C	41.88% and 34.04%	84.82% and 94.42%	5.28% and 8.58%	9.62% and 0%	5.77% and 0%	58.12% and 65.96%	94.72% and 91.42%	10.51% and 4.16%	15.38% and 0%	1175 and 1236
COc1cc(/C=C(\C#N)C(=O)Nc2nnc(C(F)(F)F)s2)ccc1OCc1ccc(C(F)(F)F)cc1C(F)(F)F	11.22% and 19.54%	0.62% and 1.78%	0% and 0.59%	0.79% and 1.27%		88.78% and 80.46%	100% and 99.41%	20.37% and 51.48%	9.47% and 5.06%	481 and 170
CN(C)C(=O)Cn1cc(-c2ccc(-c3nnc4ccccn34)cc2)cn1	35% and 61%	7% and 13%	4% and 7%	0%	44% and 39%	64% and 38%	95% and 92%	13% and 7%	27% and 11%	506 and 425

same assay, conditions: human, 24 h, 10 µM, compound concentration 10 uM

SMILES	Population Healthy Nuclei (%)
COC[C@@H](CC(C)C)NC1=N/C(=C\c2ccc3ncsc3c2)C(=O)N1C	4.67% and 1.42%
COc1cc(/C=C(\C#N)C(=O)Nc2nnc(C(F)(F)F)s2)ccc1OCc1ccc(C(F)(F)F)cc1C(F)(F)F	79% and 46.75%
CN(C)C(=O)Cn1cc(-c2ccc(-c3nnc4ccccn34)cc2)cn1	78% and 79%

same assay, conditions: human, 48 h, 1 µM, compound concentration 1 uM

SMILES	Population Fragmented Nuclei (%)	Population Healthy Nuclei (%)	Population Hoechst High Intensity Objects (%)	Population Membrane Permeable-Phenotype (%)	Population Mitochondria Different-Phenotype (%)	Population Mitotic Cells (%)	Population Normal (%)	Population Apoptotic (%)	Population Pyknosed Nuclei (%)	Population Tubulin-Different-Phenotype (%)
CN(C)Cc1cccc(NC(=C2C(=O)Nc3cc(C(=O)N(C)C)ccc32)c2ccccc2)c1	9.11% and 4.39%	81.42% and 58.77%	0.09% and 1.3%	9.75% and 2.24%	13.07% and 33.58%	98.1% and 79.76%	99.91% and 98.7%			
COC[C@@H](CC(C)C)NC1=N/C(=C\c2ccc3ncsc3c2)C(=O)N1C	10.02% and 10.37%	83.97% and 54.07%	2.16% and 8.16%	3.34% and 1.37%	36.28% and 26.03%	56.67% and 60.42%	97.84% and 91.84%	43.33% and 39.58%		
COc1cc(/C=C(\C#N)C(=O)Nc2nnc(C(F)(F)F)s2)ccc1OCc1ccc(C(F)(F)F)cc1C(F)(F)F	1.93% and 3.61%	85.65% and 55.67%	0.09% and 1.52%	4.73% and 1.85%	13.1% and 24.07%	89.63% and 86.08%	99.91% and 98.48%	10.37% and 13.92%		
CN(C)C(=O)Cn1cc(-c2ccc(-c3nnc4ccccn34)cc2)cn1	11%	81% and 80%	3% and 4%	0%	20% and 22%	81% and 67%	96% and 95%	18% and 32%	6% and 7%	13% and 12%

same assay, conditions: human, 48 h, 1 µM, compound concentration 1 uM

SMILES	Total Cell Count
CN(C)C(=O)Cn1cc(-c2ccc(-c3nnc4ccccn34)cc2)cn1	946 and 572

same assay, conditions: human, 48 h, 10 µM, compound concentration 10 uM

SMILES	Population Apoptotic (%)	Population Fragmented Nuclei (%)	Population Healthy Nuclei (%)	Population Hoechst High Intensity Objects (%)	Population Membrane Permeable-Phenotype (%)	Population Mitochondria Different-Phenotype (%)	Population Mitotic Cells (%)	Population Normal (%)	Population Pyknosed Nuclei (%)	Population Tubulin-Different-Phenotype (%)
CN(C)Cc1cccc(NC(=C2C(=O)Nc3cc(C(=O)N(C)C)ccc32)c2ccccc2)c1	35.58% and 37.33%	1.61% and 2.67%	79.82% and 47.33%	0%	2.91% and 2.82%	76.06% and 67.61%	64.42% and 62.67%	100%	18.57% and 50%	
COC[C@@H](CC(C)C)NC1=N/C(=C\c2ccc3ncsc3c2)C(=O)N1C		90.84% and 92.95%	2.22% and 3.18%	6.5% and 11.42%	6.67% and 0%	23.33% and 0%		93.5% and 88.58%	6.95% and 3.87%	10% and 2.38%
COc1cc(/C=C(\C#N)C(=O)Nc2nnc(C(F)(F)F)s2)ccc1OCc1ccc(C(F)(F)F)cc1C(F)(F)F		1.97% and 2.88%	88.86% and 79.5%	0% and 2.11%	4.71% and 1.81%	9.16% and 21.72%	88.79% and 63.27%	100% and 97.89%	9.16% and 17.63%	
CN(C)C(=O)Cn1cc(-c2ccc(-c3nnc4ccccn34)cc2)cn1	30% and 37%	18% and 14%	74% and 79%	5% and 2%	0%	24% and 27%	69% and 62%	94% and 97%	6% and 5%	14% and 12%

same assay, conditions: human, 48 h, 10 µM, compound concentration 10 uM

SMILES	Total Cell Count
COC[C@@H](CC(C)C)NC1=N/C(=C\c2ccc3ncsc3c2)C(=O)N1C	1447 and 1489
CN(C)C(=O)Cn1cc(-c2ccc(-c3nnc4ccccn34)cc2)cn1	753 and 616
